# Several values for one entry are separate records, joined by “and”; a condition that tells them apart may be missing. Identical values can stand only once.
# Columns and labels:
# N1E-115 [1] = type: functional, Mus musculus; details: at 50 µM
# [2] = molecular target: Potassium voltage-gated channel subfamily A member 3 (Mus musculus) (UniProt P16390); test: Blockade of peak steady-state K+ currents of Kv1.3 channels in mice fibroblasts L929 at 50 uM; type: functional
# Procedure, shortened: (§1)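 Whole-cell patch clamp at room temperature on L929 fibroblasts stably transfected with mKv1.3, grown in DMEM with 10% FCS and 300 µg/mL G418. Bath: 160 mM NaCl, 4.5 KCl, 2.0 CaCl2, 1.0 MgCl2, 5 HEPES, pH 7.4, with 5% DMSO. Pipette: 120 KF, 20 KCl, 10 HEPES, 10 EGTA, pH 7.2. Holding −80 mV, 200 ms pulses to 40 mV; peak steady-state current normalized to control bath; mean of ≥3 cells.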
# N1E-115 [3] = type: functional, Mus musculus; details: at 50 µM; remark: listed apart in the source
# [4] = molecular target: T1, Potassium voltage-gated channel subfamily A member 3 (Mus musculus, UniProt P16390); test: Blockade of peak steady-state K+ currents of voltage-gated potassium channel subunit Kv1.3 in mouse fibroblasts L929 at 50 uM; type: functional; details: in the assay text read “at different concentrations” for “at 50 uM”
# Procedure, shortened: as §1
# [5] = molecular target: Potassium voltage-gated channel subfamily A member 3 (Mus musculus) (UniProt P16390); details: at 50 µM
# N1E-115 [6] = test: Inhibition of N1E-115 cells Kv channels; type: functional, cell-based; details: Mus musculus
# Procedure, shortened: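 Whole-cell patch clamp on N1E-115 cells. Holding −80 mV, steps to 40 mV; room temperature, bath with 5% DMSO. Peak K+ block is measured at several concentrations, and a modified Hill equation is fitted to give the half-blocking concentration, reported ± SEM.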
# N1E-115 [7] = test: Blockade of peak steady-state Na+ currents of neuroblastoma cells N1E-115 at 25 uM; type: functional, Mus musculus
# Procedure, shortened: (§2)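 Same N1E-115 whole-cell recordings and solutions (holding −80 mV, room temperature, 5% DMSO). Peak Na+ current is taken at pulses to 0 mV and normalized to the current in control bathing medium. Reported as mean of at least three experiments.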
# [8] = molecular target: Potassium voltage-gated channel subfamily A member 3 (Mus musculus) (UniProt P16390); test: Blockade of peak steady-state K+ currents of Kv1.3 channels in mouse fibroblasts L929 at 25 uM; type: functional
# Procedure, shortened: as §1
# N1E-115 [9] = test: Blockade of peak steady-state Na+ currents of neuroblastoma cells N1E-115 at 100 uM; type: functional, Mus musculus
# Procedure, shortened: as §2
# [10] = molecular target: Potassium voltage-gated channel subfamily A member 3 (Mus musculus) (UniProt P16390); test: Blockade of peak steady-state K+ currents of voltage-gated potassium channel subunit Kv1.3 expressed in mouse fibroblasts L929 at 50 uM; type: functional
# Procedure, shortened: as §1
# N1E-115 [11] = test: Blockade of peak steady-state K+ currents of neuroblastoma cells N1E-115 at 25 uM; type: functional, Mus musculus
# Procedure, shortened: (§3)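 Whole-cell patch clamp at room temperature on N1E-115 neuroblastoma cells, grown in DMEM with 10% FCS. Bath: 125 mM NaCl, 5.5 KCl, 1.5 CaCl2, 2.0 MgCl2, 25 glucose, 5 HEPES, pH 7.4, with 5% DMSO. Pipette: 120 KF, 10 KCl, 10 NaCl, 10 HEPES, 10 EGTA, pH 7.2. Holding −80 mV, 100 ms pulses to 40 mV; peak steady-state K+ current normalized to control bath; mean of ≥3 cells.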
# N1E-115 [12] = test: Blockade of peak steady-state K+ currents of neuroblastoma cells N1E-115 at 100 uM; type: functional, Mus musculus
# Procedure, shortened: as §3
# [13] = molecular target: T1, Potassium voltage-gated channel subfamily A member 3; test: Inhibition of voltage-gated potassium channel subunit Kv1.3 expressed in L929 cells; type: functional, cell-based
# Procedure, shortened: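 Whole-cell patch clamp on mKv1.3-transfected L929 cells. Holding −80 mV, 200 ms steps to 40 mV; room temperature, bath with 5% DMSO. Peak K+ block is measured at several concentrations, and a modified Hill equation is fitted to give the half-blocking concentration, reported ± SEM.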
# N1E-115 [14] = test: Blockade of peak steady-state Na+ currents of neuroblastoma cells N1E-115 at 50 uM; type: functional, Mus musculus
# Procedure, shortened: as §2
# [15] = molecular target: Potassium voltage-gated channel subfamily A member 3 (Mus musculus) (UniProt P16390); test: Blockade of peak steady-state K+ currents of Kv1.3 channels in mice fibroblasts L929 at 25 uM; type: functional
# Procedure, shortened: as §1
# T1 sequence (P16390 whole entry): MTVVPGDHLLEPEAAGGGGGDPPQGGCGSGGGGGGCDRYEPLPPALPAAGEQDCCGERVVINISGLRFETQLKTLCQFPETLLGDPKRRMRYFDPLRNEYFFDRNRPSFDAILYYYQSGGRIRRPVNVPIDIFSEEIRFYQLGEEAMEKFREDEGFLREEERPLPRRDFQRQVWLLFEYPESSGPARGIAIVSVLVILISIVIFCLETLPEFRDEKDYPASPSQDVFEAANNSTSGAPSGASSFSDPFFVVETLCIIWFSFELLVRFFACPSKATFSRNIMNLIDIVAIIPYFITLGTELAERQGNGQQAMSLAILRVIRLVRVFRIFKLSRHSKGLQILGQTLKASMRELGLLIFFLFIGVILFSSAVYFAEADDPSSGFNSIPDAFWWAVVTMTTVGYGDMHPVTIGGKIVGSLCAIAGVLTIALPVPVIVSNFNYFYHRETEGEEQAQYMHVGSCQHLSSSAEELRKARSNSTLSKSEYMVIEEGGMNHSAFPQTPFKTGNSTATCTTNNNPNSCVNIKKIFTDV
# Sequence of Potassium voltage-gated channel subfamily A member 3 (Mus musculus) (P16390 whole entry): as above
Compound,BNa (N1E-115 [1]) [%],BK (N1E-115 [3]),BK [5] [%],other results
COc1ccc2c3c(c(=O)n(C)c2c1OC)C=CC(C)(C)O3,12,55%,,BK [2]: 41%
COc1cc2nc3occc3c(OC)c2cc1OC [KOKUSAGININE],0,22%,51,IC50 [4]: 49 µM; IC50 (N1E-115 [6]): 200 µM
Cn1c(=O)c2c(c3cc([N+](=O)[O-])ccc31)OC(C)(C)CC2,,14%,,BNa (N1E-115 [7]): 0%; BK [8]: 7%
CC1(C)Oc2nc3ccccc3c(O)c2CC1O (configuration not stated),,0%,,BNa (N1E-115 [9]): 0%
CC1(C)Oc2nc3ccc(Br)cc3c(O)c2CC1Br (configuration not stated),1,32%,,BK [10]: 35%
COc1ccc(CCCN2CCC(COC(c3ccccc3)c3ccccc3)CC2)cc1,,,,IC50 [4]: 0.28 µM
CC(C)(O)C1Cc2c(O)nc3ccccc3c2O1 (configuration not stated),0,7%,,
COc1ccc2c(c1)c1oc(C(C)C)cc1c(=O)n2C,11,57%,98,BNa (N1E-115 [7]): 5%; IC50 [4]: 5 µM; BK [8]: 98%; BK (N1E-115 [11]): 32%; IC50 (N1E-115 [6]): 38 µM
CC1(C)CCc2c(nc3ccccc3c2O)O1,-18,6%,7,
CC1(C)Oc2nc3ccccc3c(O)c2CC1SS(=O)(=O)O (configuration not stated),,,,BNa (N1E-115 [9]): 6%; BK (N1E-115 [12]): 0%
COc1ccc2c(c1)c(=O)c1c(n2C)OC(C(C)(C)O)C1 (configuration not stated),,0%,,BNa (N1E-115 [7]): 0%; BK [8]: 1%
Cn1c2c(c(=O)c3ccccc31)CC(O)C(C)(C)O2 (configuration not stated),0,0%,,
CC1(C)CCc2c(O)nc3ccccc3c2O1,3,37%,15,
COc1ccc2c(c1)c1c(c(=O)n2C)CCC(C)(C)O1,,39% and 52%,83,IC50 [13]: 18 µM; BNa (N1E-115 [7]): 3%; BK [8]: 57%; IC50 (N1E-115 [6]): 42 µM; BNa (N1E-115 [14]): 4%
COc1ccc2c(c1)c1oc(C(C)C)c(S(=O)(=O)[O-])c1c(=O)n2C.[Na+],,,,BNa (N1E-115 [7]): 0%; BK (N1E-115 [11]): 0%
COc1ccc2c(c1)c1c(c(=O)n2C)CC(C(C)(C)O)O1 (configuration not stated),,0%,,BNa (N1E-115 [7]): 0%; BK [8]: 0%
Cn1c(=O)c2c(c3ccccc31)OC(C(C)(C)O)C2 (configuration not stated),,4%,,BNa (N1E-115 [7]): 0%; BK [8]: 3%

Compound,BNa (N1E-115 [1]) [%],BK (N1E-115 [3]),BK [5] [%],other results
COc1ccc2c(OC)c3ccoc3nc2c1OC [SKIMMIANINE],6,20%,13,
CCCCC/N=c1\ccn(Cc2ccccc2)c2ccccc12 [CP-339818],,,,IC50 [4]: 0.23 µM
Cn1c2c(c(=O)c3ccccc31)CC(C(C)(C)O)O2 (configuration not stated),0,0%,1,
CC(C)c1cc2c(=O)n(C)c3ccccc3c2o1,11,42%,70,BNa (N1E-115 [7]): 0%; BK [8]: 44%; BK (N1E-115 [11]): 25%
CC(C)c1cc2c(=O)c3ccccc3n(C)c2o1,0,15%,23,
COc1ccc2c(c1)c1c(c(=O)n2C)CC(O)C(C)(C)O1 (configuration not stated),2,21%,4,
COc1ccc2c(c1)c1c(c(=O)n2C)C=CC(C)(C)O1,12,64%,,BNa (N1E-115 [7]): 1%; BK [15]: 88%; IC50 [4]: 10 µM; BK [2]: 93%; BK (N1E-115 [11]): 44%; IC50 (N1E-115 [6]): 31 µM
Cn1c(=O)c2c(c3cc([N+](=O)[O-])ccc31)OC(C(C)(C)O)C2 (configuration not stated),0,4%,,
CC1(C)CCc2c(O)nc3ccc([N+](=O)[O-])cc3c2O1,8,23%,,
COc1ccc2c(c1)c(=O)c1c(n2C)OC(C)(C)C(O)C1 (configuration not stated),3,6%,,
COc1ccc2c(c1)c(=O)c1c(n2C)OC(C)(C)CC1,0,7%,10,
Cn1c2c(c(=O)c3cc(O)ccc31)CC(O)C(C)(C)O2 (configuration not stated),,0%,,BNa (N1E-115 [9]): 3%
Cn1c2c(c(=O)c3cc(O)ccc31)CC(C(C)(C)O)O2 (configuration not stated),,7%,,BNa (N1E-115 [9]): 13%
Cn1c(=O)c2c(c3ccccc31)OC(C)(C)C(O)C2 (configuration not stated),4,15%,,BK [8]: 4%
Cn1c(=O)c2c(c3ccccc31)OC(C)(C)CC2,7,65%,48,
COc1c2ccccc2nc2occc12 [DICTAMNINE],0,31%,23,
COc1ccc2c(c1)c(=O)c1cc(C(C)C)oc1n2C,1,33%,44,

# — ChEMBL document CHEMBL1134395, “Angular methoxy-substituted furo- and pyranoquinolinones as blockers of the voltage-gated potassium channel Kv1.3” (J Med Chem, 2001)
